# Tests used:
# Conditions in all cases: stereoisomer not certain
# OR2M5 V105T M154T G255A = system: OR2M5 V105T M154T G255A
# Procedure, shortened: (§1)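 Whether a receptor–molecule pair is responsive (active) rests on the original authors' judgment that its measured signal was statistically different from baseline. Pairs without that judgment are non-responsive (inactive). Sources used varied assay methods, commonly transient luciferase assays in mammalian cell lines.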
# [1] = system: OR2M5 V105T S119A A156G G255A
# Procedure, shortened: as §1
# OR2M5 V105T = system: OR2M5 V105T
# Sequence of OR2M5 V105T (as listed by the source, stated change not applied): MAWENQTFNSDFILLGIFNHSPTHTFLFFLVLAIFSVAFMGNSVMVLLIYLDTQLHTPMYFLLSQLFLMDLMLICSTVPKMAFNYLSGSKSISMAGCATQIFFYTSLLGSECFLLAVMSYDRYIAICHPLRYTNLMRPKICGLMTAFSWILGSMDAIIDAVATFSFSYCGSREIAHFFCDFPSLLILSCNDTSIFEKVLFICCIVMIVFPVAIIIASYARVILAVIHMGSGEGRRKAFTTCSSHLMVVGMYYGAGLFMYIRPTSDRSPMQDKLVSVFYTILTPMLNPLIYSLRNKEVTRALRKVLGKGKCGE
# Procedure, shortened: as §1
# OR2M5 V198I = system: OR2M5 V198I
# Sequence of OR2M5 V198I (as listed by the source, stated change not applied): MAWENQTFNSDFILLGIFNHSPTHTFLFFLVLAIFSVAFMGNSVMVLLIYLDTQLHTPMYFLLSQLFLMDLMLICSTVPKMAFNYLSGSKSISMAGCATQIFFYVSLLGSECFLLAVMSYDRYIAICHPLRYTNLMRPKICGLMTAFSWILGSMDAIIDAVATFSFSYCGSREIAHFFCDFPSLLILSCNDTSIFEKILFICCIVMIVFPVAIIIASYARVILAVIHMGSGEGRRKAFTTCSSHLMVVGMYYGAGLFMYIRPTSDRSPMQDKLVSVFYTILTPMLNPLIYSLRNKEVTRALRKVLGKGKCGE
# Procedure, shortened: as §1
# OR2S2 (Homo sapiens) = target: T1, OR2S2 (Homo sapiens) (UniProt Q9NQN1)
# T1 sequence (whole entry): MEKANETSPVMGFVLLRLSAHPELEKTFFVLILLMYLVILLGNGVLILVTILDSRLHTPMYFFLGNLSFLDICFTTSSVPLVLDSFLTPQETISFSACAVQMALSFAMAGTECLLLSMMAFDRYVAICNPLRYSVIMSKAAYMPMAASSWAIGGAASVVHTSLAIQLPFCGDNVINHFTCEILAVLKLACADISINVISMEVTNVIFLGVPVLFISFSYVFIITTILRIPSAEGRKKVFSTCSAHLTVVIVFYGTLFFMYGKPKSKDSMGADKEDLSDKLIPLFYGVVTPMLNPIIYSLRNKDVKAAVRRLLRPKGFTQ
# Procedure, shortened: as §1
# OR2T1 (Homo sapiens) = target: T2, OR2T1 (Homo sapiens) (UniProt O43869)
# T2 sequence (whole entry): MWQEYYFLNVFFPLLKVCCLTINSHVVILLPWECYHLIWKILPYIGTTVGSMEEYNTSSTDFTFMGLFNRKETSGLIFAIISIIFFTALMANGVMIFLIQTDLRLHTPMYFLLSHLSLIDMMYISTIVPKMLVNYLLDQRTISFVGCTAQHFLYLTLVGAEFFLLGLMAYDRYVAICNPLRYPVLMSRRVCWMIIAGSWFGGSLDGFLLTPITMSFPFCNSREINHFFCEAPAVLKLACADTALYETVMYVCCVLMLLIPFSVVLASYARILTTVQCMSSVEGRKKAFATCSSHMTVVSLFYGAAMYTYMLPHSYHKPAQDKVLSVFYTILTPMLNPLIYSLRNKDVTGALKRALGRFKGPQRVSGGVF
# Procedure, shortened: as §1
# OR2T10 (Homo sapiens) = target: T3, OR2T10 (Homo sapiens) (UniProt Q8NGZ9)
# T3 sequence (whole entry): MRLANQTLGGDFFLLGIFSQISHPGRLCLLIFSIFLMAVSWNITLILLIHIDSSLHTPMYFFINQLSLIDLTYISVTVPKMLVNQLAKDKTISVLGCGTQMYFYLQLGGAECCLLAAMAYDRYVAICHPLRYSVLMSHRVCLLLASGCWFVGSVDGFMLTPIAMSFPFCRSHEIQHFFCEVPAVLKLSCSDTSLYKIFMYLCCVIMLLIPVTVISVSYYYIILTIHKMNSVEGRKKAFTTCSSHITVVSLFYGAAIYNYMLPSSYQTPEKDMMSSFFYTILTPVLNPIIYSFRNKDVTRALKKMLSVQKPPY
# Procedure, shortened: as §1
# OR2M7 (Homo sapiens) = target: T4, OR2M7 (Homo sapiens) (UniProt Q8NG81)
# T4 sequence (whole entry): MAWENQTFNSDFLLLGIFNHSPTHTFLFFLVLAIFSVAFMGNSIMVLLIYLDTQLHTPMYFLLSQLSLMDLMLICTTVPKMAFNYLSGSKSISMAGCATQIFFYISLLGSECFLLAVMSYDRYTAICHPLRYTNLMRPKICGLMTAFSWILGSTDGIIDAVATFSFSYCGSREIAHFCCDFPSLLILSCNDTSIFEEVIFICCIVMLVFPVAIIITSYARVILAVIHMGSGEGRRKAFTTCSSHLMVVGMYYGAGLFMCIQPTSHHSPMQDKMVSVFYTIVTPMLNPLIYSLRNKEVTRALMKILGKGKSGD
# Procedure, shortened: as §1
# OR2M7 [2] = system: OR2M7
# Procedure, shortened: as §1
# Target sequence in this assay (as listed by the source): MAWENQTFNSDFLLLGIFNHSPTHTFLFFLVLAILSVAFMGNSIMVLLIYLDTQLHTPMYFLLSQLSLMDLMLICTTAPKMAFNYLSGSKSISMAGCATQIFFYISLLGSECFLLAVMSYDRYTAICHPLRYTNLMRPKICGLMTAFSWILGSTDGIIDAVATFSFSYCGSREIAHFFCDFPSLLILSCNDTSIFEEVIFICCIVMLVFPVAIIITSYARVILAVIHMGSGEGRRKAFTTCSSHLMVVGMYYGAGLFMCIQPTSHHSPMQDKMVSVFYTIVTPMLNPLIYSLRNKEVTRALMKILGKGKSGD
# OR2M7 [3] = system: OR2M7; remark: listed apart in the source
# Procedure, shortened: as §1
# Target sequence in this assay (as listed by the source): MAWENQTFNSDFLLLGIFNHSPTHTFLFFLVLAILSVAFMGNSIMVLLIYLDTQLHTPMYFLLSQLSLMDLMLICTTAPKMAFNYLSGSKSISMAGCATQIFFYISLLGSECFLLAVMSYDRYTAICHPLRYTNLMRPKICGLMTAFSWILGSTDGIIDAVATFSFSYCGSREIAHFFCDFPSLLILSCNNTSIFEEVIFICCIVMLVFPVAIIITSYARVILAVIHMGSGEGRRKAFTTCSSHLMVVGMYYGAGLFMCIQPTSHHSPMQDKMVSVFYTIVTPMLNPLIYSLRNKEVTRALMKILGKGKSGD
# 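Further: active if original authors judged signal statistically different from baseline.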
smiles,measurement,setting,value
CCC(S)C(C)CO (stereo unspecified),odorant receptor agonist call,OR2M5 V105T M154T G255A,inactive
same,odorant receptor agonist call,[1],inactive
same,odorant receptor agonist call,OR2M5 V105T,inactive
same,odorant receptor agonist call,OR2M5 V198I,inactive
same,odorant receptor agonist call,OR2S2 (Homo sapiens),inactive
same,odorant receptor agonist call,OR2T1 (Homo sapiens),inactive
same,odorant receptor agonist call,OR2T10 (Homo sapiens),inactive
CCOC(=O)C(C)C,odorant receptor agonist call,OR2M7 (Homo sapiens),inactive
CCC(=O)O,odorant receptor agonist call,OR2M7 (Homo sapiens),inactive
CC(C)=CCCC(C)CCO (stereo unspecified),odorant receptor agonist call,OR2M7 (Homo sapiens),active
CCCCCOC(=O)CCCCC,odorant receptor agonist call,OR2M7 (Homo sapiens),inactive
CCCCCC=O,odorant receptor agonist call,OR2M7 (Homo sapiens),inactive
CC1=C(O)C(=O)C(C)O1 (stereo unspecified),odorant receptor agonist call,OR2M7 (Homo sapiens),inactive
same,odorant receptor agonist call,OR2S2 (Homo sapiens),inactive
same,odorant receptor agonist call,OR2T1 (Homo sapiens),inactive
same,odorant receptor agonist call,OR2T10 (Homo sapiens),inactive
CCCCC(=O)O,odorant receptor agonist call,OR2M7 (Homo sapiens),inactive
CCCCC(S)C(C)CO (stereo unspecified),odorant receptor agonist call,OR2M7 (Homo sapiens),inactive
same,odorant receptor agonist call,OR2S2 (Homo sapiens),inactive
same,odorant receptor agonist call,OR2T1 (Homo sapiens),inactive
same,odorant receptor agonist call,OR2T10 (Homo sapiens),inactive
CCC1OC(=O)C(O)=C1C (stereo unspecified),odorant receptor agonist call,OR2M7 (Homo sapiens),inactive
same,odorant receptor agonist call,OR2S2 (Homo sapiens),inactive
same,odorant receptor agonist call,OR2T1 (Homo sapiens),inactive
same,odorant receptor agonist call,OR2T10 (Homo sapiens),inactive
CC1=NC(C)C(C)S1 (stereo unspecified),odorant receptor agonist call,OR2M7 (Homo sapiens),inactive
same,odorant receptor agonist call,OR2S2 (Homo sapiens),inactive
same,odorant receptor agonist call,OR2T1 (Homo sapiens),inactive
same,odorant receptor agonist call,OR2T10 (Homo sapiens),inactive
CCCCCC(=O)C(C)C(C)=O (stereo unspecified),odorant receptor agonist call,OR2M7 (Homo sapiens),inactive
same,odorant receptor agonist call,OR2S2 (Homo sapiens),inactive
same,odorant receptor agonist call,OR2T1 (Homo sapiens),inactive
same,odorant receptor agonist call,OR2T10 (Homo sapiens),inactive
CCCCCC(=O)CC,odorant receptor agonist call,OR2M7 (Homo sapiens),inactive
CC(=O)OCC=C(C)C,odorant receptor agonist call,OR2M7 (Homo sapiens),inactive
CCCCCCC(C)=O,odorant receptor agonist call,OR2M7 (Homo sapiens),inactive
CCC1OC(C)=C(O)C1=O (stereo unspecified),odorant receptor agonist call,OR2M7 (Homo sapiens),inactive
same,odorant receptor agonist call,OR2S2 (Homo sapiens),inactive
same,odorant receptor agonist call,OR2T1 (Homo sapiens),inactive
same,odorant receptor agonist call,OR2T10 (Homo sapiens),inactive
CCCCCCCCC(=O)O,odorant receptor agonist call,OR2M7 (Homo sapiens),inactive
CC(C)=CCCC(C)=CCO,odorant receptor agonist call,OR2M7 (Homo sapiens),active
same,odorant receptor agonist call,OR2M7 [2],active
same,odorant receptor agonist call,OR2M7 [3],inactive
same,odorant receptor agonist call,OR2T10 (Homo sapiens),inactive
Cc1cnc(C)c(C)n1,odorant receptor agonist call,OR2M7 (Homo sapiens),inactive
same,odorant receptor agonist call,OR2S2 (Homo sapiens),inactive
same,odorant receptor agonist call,OR2T1 (Homo sapiens),inactive
same,odorant receptor agonist call,OR2T10 (Homo sapiens),inactive
CCCCCO,odorant receptor agonist call,OR2M7 (Homo sapiens),inactive
CCCCC(=O)CC,odorant receptor agonist call,OR2M7 (Homo sapiens),inactive
CC1=C(O)C(=O)OC1C (stereo unspecified),odorant receptor agonist call,OR2M7 (Homo sapiens),inactive
same,odorant receptor agonist call,OR2S2 (Homo sapiens),inactive
same,odorant receptor agonist call,OR2T1 (Homo sapiens),inactive
same,odorant receptor agonist call,OR2T10 (Homo sapiens),inactive
CCCCC(C)=O,odorant receptor agonist call,OR2M7 (Homo sapiens),inactive
CC(=O)c1c(C)c([N+](=O)[O-])c(C(C)(C)C)c([N+](=O)[O-])c1C,odorant receptor agonist call,OR2M7 (Homo sapiens),inactive
same,odorant receptor agonist call,OR2S2 (Homo sapiens),inactive
same,odorant receptor agonist call,OR2T1 (Homo sapiens),inactive
same,odorant receptor agonist call,OR2T10 (Homo sapiens),inactive
CCCCCCCCCCO,odorant receptor agonist call,OR2M7 (Homo sapiens),inactive
CCCCCCC(=O)[O-].[H+],odorant receptor agonist call,OR2M7 (Homo sapiens),inactive
CC(CO)CS (stereo unspecified),odorant receptor agonist call,OR2M7 (Homo sapiens),inactive
same,odorant receptor agonist call,OR2S2 (Homo sapiens),inactive
same,odorant receptor agonist call,OR2T1 (Homo sapiens),inactive
same,odorant receptor agonist call,OR2T10 (Homo sapiens),inactive
O=c1ccc2ccccc2o1,odorant receptor agonist call,OR2M7 (Homo sapiens),inactive
CCCCCC(S)C(C)CO (stereo unspecified),odorant receptor agonist call,OR2M7 (Homo sapiens),inactive
same,odorant receptor agonist call,OR2S2 (Homo sapiens),inactive
same,odorant receptor agonist call,OR2T1 (Homo sapiens),inactive
same,odorant receptor agonist call,OR2T10 (Homo sapiens),inactive
